Measurements published in ChEMBL document CHEMBL2434958, “Identification of a novel series of orexin receptor antagonists with a distinct effect on sleep architecture for the treatment of insomnia” (J Med Chem, 2013).
Blank lines part the entries; values can stand above or below the compound they belong to. The source made the active and inactive calls. The rule behind the calls is not given here.

Tests used:
Orexin receptor type 2 [1] = target: T1, Orexin receptor type 2 (Homo sapiens, UniProt O43614); assay: Antagonist activity at human OX2 receptor expressed in HEK cells assessed as inhibition of orexin A-induced Ca2+ accumulation after 1 hr by Fluo-4-AM staining-based FLIPR assay; format: functional, cell-based, HEK293
T1 sequence (O43614 whole entry): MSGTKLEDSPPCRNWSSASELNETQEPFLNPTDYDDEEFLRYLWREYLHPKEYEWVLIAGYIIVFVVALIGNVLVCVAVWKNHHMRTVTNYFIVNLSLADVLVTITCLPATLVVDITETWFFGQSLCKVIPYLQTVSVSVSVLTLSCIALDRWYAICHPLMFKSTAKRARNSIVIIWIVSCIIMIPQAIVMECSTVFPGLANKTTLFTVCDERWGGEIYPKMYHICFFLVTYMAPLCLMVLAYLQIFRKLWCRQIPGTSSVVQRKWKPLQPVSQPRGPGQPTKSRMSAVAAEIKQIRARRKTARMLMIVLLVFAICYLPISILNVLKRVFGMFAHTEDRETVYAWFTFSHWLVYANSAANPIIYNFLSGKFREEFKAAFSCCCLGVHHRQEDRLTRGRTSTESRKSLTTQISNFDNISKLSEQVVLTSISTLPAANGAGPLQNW
How it was run: (§1)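 Recombinant CHO or HEK cells expressing human OX1R or OX2R, serum-deprived overnight in HEPES buffer pH 7.4 with 1% BSA. Cells were loaded with 2 μM Fluo4-AM plus 0.1 mM probenecid for 1 h. Compound (up to eight concentrations, usually 10⁻⁹–10⁻⁵ M) was added first, then submaximal orexin A 1 h later. Curves run in triplicate; pKi from IC50 by Cheng–Prusoff.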

[2] = target: T2, Orexin/Hypocretin receptor type 1 (Homo sapiens, UniProt O43613); assay: Antagonist activity at human OX1 receptor expressed in CHO cells assessed as inhibition of orexin A-induced Ca2+ accumulation after 1 hr by Fluo-4-AM staining-based FLIPR assay; format: functional, cell-based; how it was run: as §1
T2 sequence (O43613 whole entry): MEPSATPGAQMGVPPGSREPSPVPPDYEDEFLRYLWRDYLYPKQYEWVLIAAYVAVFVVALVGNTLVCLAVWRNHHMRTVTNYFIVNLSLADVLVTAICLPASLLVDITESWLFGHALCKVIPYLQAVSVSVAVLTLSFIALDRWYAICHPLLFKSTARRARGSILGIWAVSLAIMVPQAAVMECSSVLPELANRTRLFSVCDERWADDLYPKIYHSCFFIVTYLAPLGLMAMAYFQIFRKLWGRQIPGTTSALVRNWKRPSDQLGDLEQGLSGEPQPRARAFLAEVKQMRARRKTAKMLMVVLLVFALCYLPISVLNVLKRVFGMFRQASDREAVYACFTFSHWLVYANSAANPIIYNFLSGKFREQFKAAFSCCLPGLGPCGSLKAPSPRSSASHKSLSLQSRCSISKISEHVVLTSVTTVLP

[3] = Oral bioavailability in C57BL/6 mouse blood at 3 mg/kg; format: ADME, organism-based
How it was run: (§2)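 Cassette PK in male C57BL/6 mice (20–30 g), up to five test compounds plus one reference. Iv 1 mg/kg in NMP/blank plasma 10/90 v/v, 5 mL/kg, saphenous vein. Oral 3 mg/kg suspended in 0.5% w/v carboxymethylcellulose in water/Tween 80 (99.5/0.5), 10 mL/kg gavage. Blood sampled 5 min (iv) or 15 min (po) to 24 h, n = 3 per time point, measured by LC/MS/MS.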

[4] = Ratio of drug level in brain to blood in C57BL/6 mouse at 3 mg/kg, po after 15 mins; format: ADME, organism-based; design: dose 3 mg/kg, route oral
How it was run: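 Male C57BL/6 mice (20–30 g), cassette dosing of up to five compounds plus a reference. Blood and brain collected 15 min post-dose, n = 3. Brain homogenised in 2 mM KH2PO4 and extracted with acetonitrile. LC/MS/MS quantitation; mean brain/blood ratio.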

[5] = AUC (infinity) in C57BL/6 mouse blood at 3 mg/kg, po; format: ADME, organism-based; design: time infinity, dose 3 mg/kg, route oral; how it was run: as §2
[6] = Cmax in C57BL/6 mouse blood at 3 mg/kg, po; format: ADME, organism-based; design: dose 3 mg/kg, route oral; how it was run: as §2
[7] = Total blood clearance in C57BL/6 mouse at 1 mg/kg, iv; format: ADME, organism-based; design: dose 1 mg/kg, route intravenous; how it was run: as §2
[8] = Volume of distribution at steady state in C57BL/6 mouse at 1 mg/kg, iv; format: ADME, organism-based; design: dose 1 mg/kg, route intravenous; conditions: in vivo, read-out: Vdss; how it was run: as §2
Mus musculus [9] = assay: Induction of sleep in C57BL/6 mouse assessed as increased rapid eye movement sleep proportion at 50 mg/kg, po measured during 1 hr by EEG/EMG analysis relative to vehicle-treated control; format: functional, organism-based; design: dose 50 mg/kg
How it was run: (§3)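 Male C57Bl/6 mice with implanted cortical EEG screw electrodes and EMG, recovered 2 weeks, 12 h/12 h light/dark cycle. Crossover: vehicle (0.5% methylcellulose, 10 mL/kg po) on day 2, compound po on day 3, each given 5–15 min before lights-off. 23 h recordings; EEG filtered 0.3–30 Hz, EMG 5–30 Hz; 10 s epochs scored as wake, NREM or REM from EEG/EMG and infrared motility.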

Mus musculus [10] = assay: Induction of sleep in C57BL/6 mouse assessed as rapid eye movement and non-rapid eye movement sleep balance at 50 mg/kg, po measured during 1 hr by EEG/EMG analysis relative to vehicle-treated control; format: functional, organism-based; design: dose 50 mg/kg
How it was run: (§4)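 Male C57Bl/6 mice with implanted cortical EEG and EMG electrodes, 2-week recovery, 12/12 h light cycle. Vehicle (0.5% methylcellulose, 10 mL/kg po) given on day 2 and compound po on day 3, just before lights off. Recording ran 23 h. 10 s epochs scored as wake, NREM or REM from EEG/EMG plus infrared motility. Each animal served as its own vehicle control.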

Mus musculus [11] = assay: Induction of sleep in C57BL/6 mouse assessed as increase in rapid eye movement at 50 mg/kg, po measured during 1 hr by EEG/EMG analysis relative to vehicle-treated control; format: functional, organism-based; design: dose 50 mg/kg; how it was run: as §4
Mus musculus [12] = assay: Induction of sleep in C57BL/6 mouse assessed as increase in non-rapid eye movement at 50 mg/kg, po measured during 4 hrs by EEG/EMG analysis relative to vehicle-treated control; format: functional, organism-based; design: dose 50 mg/kg; how it was run: as §3
Mus musculus [13] = assay: Effect on locomotion in C57BL/6 mouse assessed as reduction of motility at 50 mg/kg, po measured up to 4 hrs; format: functional, organism-based; design: dose 50 mg/kg
How it was run: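 Mice habituated, then dosed orally immediately before lights-off (15:00, start of active phase); vehicle 0.5% methylcellulose in water. Inactivity = any minute with no infrared beam breaks. Per-animal difference between inactivity 15:00–19:00 post-dose and the same 4 h during habituation 24 h earlier. n = 6; one-way ANOVA with Dunnett's test versus vehicle.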

Brain [14] = assay: Fraction unbound in C57BL/6 mouse brain at 50 mg/kg, po after 1 hr by LC-MS/MS analysis; format: ADME, organism-based; design: dose 50 mg/kg, route oral; conditions: in vivo
How it was run: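 Unbound fraction assessed in mouse brain homogenate by a slightly adapted literature method, measured separately from the dosed animals. Free brain level obtained by multiplying fraction unbound by brain concentration from the 50 mg/kg po satellite group at 60 min. Mean ± SD, n = 3.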

[15] = Drug uptake in C57BL/6 mouse blood at 50 mg/kg after 1 hr by LC-MS/MS analysis; format: ADME, organism-based; design: dose 50 mg/kg; conditions: read-out: Drug uptake
How it was run: (§5)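 Satellite PK group: oral gavage of 50 mg/kg suspended in 0.5% w/v methylcellulose in water, 10 mL/kg. Blood and brain taken after decapitation at 15 and 60 min post-dose, n = 3 mice per time point, stored at −20 °C. Brain homogenised in 2 mM KH₂PO₄; acetonitrile quench with internal standard; LC/MS/MS against six-level calibration curve. Mean ± SD reported.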

Brain [16] = assay: Drug uptake in C57BL/6 mouse brain at 50 mg/kg after 1 hr by LC-MS/MS analysis; format: ADME, organism-based; design: dose 50 mg/kg; conditions: in vivo; how it was run: as §5
Orexin receptor type 2 [17] = target: T3, Orexin receptor type 2 (Mus musculus, UniProt P58308); assay: Antagonist activity at mouse OX2 receptor expressed in HEK cells assessed as inhibition of orexin A-induced Ca2+ accumulation after 1 hr by Fluo-4-AM staining-based FLIPR assay; format: functional, cell-based, HEK293
T3 sequence (P58308 whole entry): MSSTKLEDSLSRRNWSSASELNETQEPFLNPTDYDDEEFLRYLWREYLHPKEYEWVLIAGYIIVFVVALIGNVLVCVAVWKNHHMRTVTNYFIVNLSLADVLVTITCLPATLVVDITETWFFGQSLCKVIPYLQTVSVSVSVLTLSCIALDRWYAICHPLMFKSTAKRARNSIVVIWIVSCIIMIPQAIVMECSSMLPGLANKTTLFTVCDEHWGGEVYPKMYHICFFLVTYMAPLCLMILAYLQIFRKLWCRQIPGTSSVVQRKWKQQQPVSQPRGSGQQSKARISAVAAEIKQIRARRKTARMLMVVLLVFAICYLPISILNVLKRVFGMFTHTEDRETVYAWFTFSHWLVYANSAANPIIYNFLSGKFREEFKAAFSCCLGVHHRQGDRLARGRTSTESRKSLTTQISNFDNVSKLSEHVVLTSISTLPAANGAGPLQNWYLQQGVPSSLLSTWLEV

[18] = target: T4, Orexin/Hypocretin receptor type 1 (Mus musculus, UniProt P58307); assay: Antagonist activity at mouse OX1 receptor expressed in CHO cells assessed as inhibition of orexin A-induced Ca2+ accumulation after 1 hr by Fluo-4-AM staining-based FLIPR assay; format: functional, cell-based
T4 sequence (P58307 whole entry): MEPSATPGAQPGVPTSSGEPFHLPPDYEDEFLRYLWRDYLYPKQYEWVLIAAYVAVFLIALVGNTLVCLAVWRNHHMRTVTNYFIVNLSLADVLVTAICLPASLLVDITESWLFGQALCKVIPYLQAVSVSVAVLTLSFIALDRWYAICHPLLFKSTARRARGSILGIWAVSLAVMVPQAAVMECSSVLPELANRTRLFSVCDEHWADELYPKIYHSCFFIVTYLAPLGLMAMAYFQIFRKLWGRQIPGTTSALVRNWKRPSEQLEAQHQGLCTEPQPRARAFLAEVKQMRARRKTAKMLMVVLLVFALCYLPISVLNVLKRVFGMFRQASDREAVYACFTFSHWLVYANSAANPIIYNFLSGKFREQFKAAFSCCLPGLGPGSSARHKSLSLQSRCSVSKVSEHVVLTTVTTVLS

Mus musculus [19] = assay: Induction of sleep in C57BL/6 mouse assessed as increase in total sleep time at 50 mg/kg, po measured during first 4 hrs by EEG/EMG analysis relative to vehicle-treated control

Ki (Orexin receptor type 2 [1]): 26.9 nM | Ki [2]: 1410 nM
Structure (SMILES): Cc1ccnc(N2CCC3(CCCN(Cc4c[nH]c5ccccc45)C3=O)CC2)n1

Ki (Orexin receptor type 2 [1]): 6.92 nM | Ki [2]: 661 nM
Structure (SMILES): Cc1cc(C)nc(N2CCC3(CCCN(Cc4c[nH]c5ccccc45)C3=O)CC2)n1

Ki (Orexin receptor type 2 [1]): 589 nM | Ki [2]: 1480 nM
Structure (SMILES): O=C1CCCC2(CCN(c3cnc4ccccc4n3)CC2)N1Cc1ccccc1

Ki (Orexin receptor type 2 [1]): 61.7 nM | Ki [2]: 288 nM
Structure (SMILES): O=C1N(Cc2c[nH]c3ccccc23)CCCC12CCN(c1cnc3ccccc3n1)CC2

Ki (Orexin receptor type 2 [1]): 69.2 nM | Ki [2]: 275 nM
Structure (SMILES): O=C1CCCC2(CCN(c3cnc4ccccc4n3)CC2)N1Cc1c[nH]c2ccccc12

bioavailability [3]: 5% | Kp at 0.25 h [4]: 0.2 | AUC(0-inf) [5]: 0.031 µM·h | Cmax [6]: 18 nM | clearance [7]: 188 mL/min/kg | Vd [8]: 3.1 L/kg | Ki (Orexin receptor type 2 [1]): 0.457 nM | Ki [2]: 9.12 nM
Structure (SMILES): O=C1CCCC2(CCN(c3cnc4ccccc4n3)CC2)N1Cc1cccc2[nH]ccc12

Ki (Orexin receptor type 2 [1]): 17.4 nM | Ki [2]: 813 nM
Structure (SMILES): Cc1cc(C)nc(N2CCC3(CCCN(Cc4nn(C)cc4-c4ccccc4)C3=O)CC2)n1

bioavailability [3]: 47% | Fu (Brain [14]): 0.61% | concentration at 1 h [15]: 6910 nM | Drug uptake (Brain [16]): 8778 pmol/g | Ki (Orexin receptor type 2 [17]): 58.9 nM | Ki [18]: 457 nM | Kp at 0.25 h [4]: 1.1 | AUC(0-inf) [5]: 2.09 µM·h | Cmax [6]: 864 nM | clearance [7]: 28 mL/min/kg | Vd [8]: 1.6 L/kg
Structure (SMILES): COc1ccnc(N2CCC3(CCCN(Cc4c[nH]c5ccccc45)C3=O)CC2)n1
Activity (Mus musculus [9]): Active | Activity (Mus musculus [10]): inactive | Activity (Mus musculus [11]): inactive | Activity (Mus musculus [12]): Active | Activity (Mus musculus [13]): Active | Activity (Mus musculus [19]): Active

Ki (Orexin receptor type 2 [1]): 186 nM | Ki [2]: 955 nM
Structure (SMILES): O=C(Cc1ccccc1)N1CCCC12CCN(c1cnc3ccccc3n1)CC2

Ki (Orexin receptor type 2 [1]): 20.9 nM | Ki [2]: 1450 nM
Structure (SMILES): Cc1cc(C)nc(N2CCC3(CCCN(Cc4cn(C)c5ccccc45)C3=O)CC2)n1

Ki (Orexin receptor type 2 [1]): 3.16 nM | Ki [2]: 18.6 nM
Structure (SMILES): O=C1CCCC2(CCN(c3nc4ccccc4o3)CC2)N1Cc1cccc2[nH]ccc12

Ki (Orexin receptor type 2 [1]): 6.92 nM | Ki [2]: 490 nM
Structure (SMILES): Cc1cc(C)nc(N2CCC3(CCCN(Cc4n[nH]c5ccccc45)C3=O)CC2)n1
